Values after ≈ are worked out from the molar mass of the structure shown. Active and inactive are the calls of the source. The calls are words filed in the database; no cut-off is given here.

The IC50 is the concentration that gives 50% inhibition. The low end stands for greater potency in that assay, the high end for weaker potency in that assay.

For assay [1], the system named is Radical scavenging activity. The assay can be described thus: Antioxidant activity against DPPH radical scavenging activity at 3.125 ug/ml. It counts as functional. The gist of the method: (§1)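 Scavenging of DPPH radical: sample in methanol (3.125, 6.25, 12.5, 25.0 µg/mL final) mixed 1:1 with 0.15 mM DPPH in methanol; absorbance change at 517 nm followed for 1 min. Percent scavenged = 100 × (A0 − Ai)/A0, A0 being initial DPPH absorbance.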
Background: DPPH is a stable violet radical that fades when it is reduced.

The subject of assay [2] is Radical scavenging activity. The assay can be described thus: Antioxidant activity against DPPH radical scavenging activity at 6.25 ug/ml. It counts as functional. The procedure, abridged: as §1
Assay [3] has as its system Radical scavenging activity. The assay can be described thus: Antioxidant activity against DPPH radical scavenging activity at 12.5 ug/ml. Type of assay: functional. The procedure, abridged: as §1
The subject of assay [4] is Radical scavenging activity. The assay can be described thus: Antioxidant activity against DPPH radical scavenging activity at 25 ug/ml. Type of assay: functional. The procedure, abridged: as §1
The subject of assay [5] is HL-60. The assay can be described thus: Cytotoxicity against human HL60 cells after 24 hrs by trypan blue exclusion assay. It counts as functional, cell-based. The note with it: HL-60, 24 h. The procedure, abridged:
(§2)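 HL-60 cells grown in RPMI 1640 with 10% FBS and 1% penicillin/streptomycin, 37 °C, 5% CO2. Seeded at 1 × 10^5 cells/well and exposed to various compound concentrations for 24 h. Cells counted; viability by trypan blue exclusion.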

Assay [6] relates to C6. Nature of the assay: Cytotoxicity against rat C6 cells after 24 hrs by trypan blue exclusion assay. The note with it: C6, 24 h. It counts as functional, cell-based. The gist of the method: (§3)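 Human melanoma and C6 glioma cells grown in DMEM with 10% FBS and 1% penicillin/streptomycin, 37 °C, 5% CO2. Seeded at 1 × 10^5 cells/well and exposed to various compound concentrations for 24 h. Cells counted; viability by trypan blue exclusion.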

Assay [7] deals with Radical scavenging activity. Nature of the assay: Antioxidant activity against DPPH radical scavenging activity. It counts as functional. The procedure, abridged:
as §1

Assay [8] has as its system HL-60. The assay can be described thus: Cytotoxicity against human HL60 cells at >15 ug/ml after 24 hrs by trypan blue exclusion assay. It counts as functional, cell-based. The procedure, abridged:
as §2

The test system of assay [9] is C6. The assay can be described thus: Cytotoxicity against rat C6 cells at >15 ug/m after 24 hrs by trypan blue exclusion assay. It counts as functional, cell-based. The gist of the method: as §3
In assay [10] the test system is Melanoma cell. Nature of the assay: Induction of apoptosis in human Melanoma cells assessed as accumulation at subG1 at 15 uM after 12 hrs by flow cytometry analysis. To be noted: in the assay text read “15 ug/mL” for “15 uM”. Type of assay: functional. The gist of the method:
(§4)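 Melanoma cells (1 × 10^6 per 60 mm dish) preincubated 12 h, then exposed to 15 µg/mL compound or DMSO for 0, 3, 6, 12 or 24 h. Cells fixed in ice-cold ethanol at −20 °C overnight, treated with Triton X-100/RNase A 30 min at 37 °C, stained with propidium iodide. Sub-G1 (lower DNA content) fraction measured by flow cytometry.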
In general terms: In flow cytometry, cells or beads pass a laser one at a time.

The subject of assay [11] is Melanoma cell. The assay can be described thus: Induction of apoptosis in human Melanoma cells assessed as accumulation at subG1 at 15 uM after 24 hrs by flow cytometry analysis. Type of assay: functional. The note with it: in the assay text read “15 ug/mL” for “15 uM”. The procedure, abridged:
as §4

Assay [12] relates to Melanoma cell. Nature of the assay: Cytotoxicity against human Melanoma cells after 24 hrs by trypan blue exclusion assay. It counts as functional, cell-based. The procedure, abridged: as §3
The test system of a further assay is HL-60 (Homo sapiens). Nature of the assay: Induction of apoptosis in human HL-60 cells assessed as DNA fragmentation at 5 ug/ml after 24 hrs by agarose gel electrophoresis.
For assay [13], the system named is Melanoma cell. Nature of the assay: Induction of apoptosis in human Melanoma cells assessed as accumulation at subG1 at 15 ug/mL after 3 hrs by flow cytometry analysis.
Assay [14] has as its system Melanoma cell. The assay can be described thus: Induction of apoptosis in human Melanoma cells assessed as accumulation at subG1 at 15 ug/mL after 6 hrs by flow cytometry analysis.

With `O=C(/C=C/c1ccc(O)c(O)c1)OCCc1ccccc1`, the Activity in [1] was found to be 39.1%; in [2], 85.5%; in assay [3] it was 98.5%; in assay [4], 99.8%.

In the case of `C/C(=C/Cc1c([C@@H]2CC(=O)c3c(O)cc(O)cc3O2)ccc(O)c1O)CCCC(C)(C)O` [PROPOLIN A], the IC50 is 7.5 µg/mL (≈ 16.9 µM) with HL-60 [5], 3.5 µg/mL (≈ 7.91 µM) in the assay on C6 [6], 5 µg/mL (≈ 11.3 µM) in assay [7] and 6 µg/mL (≈ 13.6 µM) in the assay on Melanoma cell [12]. Also, the Activity in [1] was found to be 36%; in [2] it was 72.2%; in assay [3] it was 92.1%; in assay [4] it was 99.5%; with Melanoma cell [10], 23.93%; in the assay with Melanoma cell [11], 40.95%. For the same molecule, the results for the Activity in the assay on Melanoma cell [13] and in the assay on Melanoma cell [14] were 15.01% and 15.22%, respectively. The outcome with HL-60 [8], in the assay on C6 [9] and in the assay with HL-60 (Homo sapiens) was Active.

As for `C/C(=C\Cc1cc([C@@H]2CC(=O)c3c(O)cc(O)cc3O2)cc(O)c1O)CCCC(C)(C)O` [PROPOLIN B], the IC50 in the assay on HL-60 [5] turned out to be 7.5 µg/mL (≈ 16.9 µM); in the assay on C6 [6] it was 4 µg/mL (≈ 9.04 µM); in assay [7], 9 µg/mL (≈ 20.3 µM); in the assay with Melanoma cell [12], 7.5 µg/mL (≈ 16.9 µM). Moreover, the Activity in [1] is 18.3%; in assay [2] it was 36.7%; in assay [3] it was 85.7%; in [4], 94.7%.

Values taken from ChEMBL document CHEMBL1159358, “Cytotoxic prenylflavanones from Taiwanese propolis” (J Nat Prod, 2003).
